The text below walks through data of PMC6541004 (Antiviral research, 2018).

In one data set the test system is DENV2 replicon. Description: microbe, parasite or virus in culture. The format is cell-based. Particulars: Dengue virus, DENV2, BHK-21, 24 h, read-out: EC50 (replicon). A general note: In antiviral work, replicon cells carry a viral genome segment that copies itself.
Another data set concerns actin. The note with it: read-out: IC50 of inhibition of actin polymerization; ref Dhar et al., 2015; cited from earlier work.
The subject of the next data set is DENV2. Put plainly: Plaque assay of DENV2 infectivity. The format is cell-based. The note with it: Dengue virus, DENV2, read-out: EC50 (PFU).
The next data set deals with DENV2 NS2B-NS3pro (Dengue virus type 2, UniProt P14340). Description: In vitro protease assay. The format is biochemical.
For data set [1], the system named is oleic acid-induced LD in DENV2 infected BHK-21 cells. Put plainly: Oil Red O staining of lipid droplets. Particulars: 0.1 mM oleic acid-BSA, 5 μM, 24 h, absorbance at 405 nm. Format: cell-based. In outline: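 BHK-21 cells in MEM with 10% FBS were infected with DENV2 at MOI 1 for 1 h. They were then incubated for 24 h in MEM with 0.1 mM oleic acid-BSA plus test compound (5 μM in imaged wells), with 1% DMSO as negative control. Cells were PBS-washed, fixed in 4% paraformaldehyde for 10 min, and stained with ORO and DAPI. Dye was extracted in 100% isopropanol and read at A405. Duplicates were averaged.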

Data set [2] can be described thus: Cell-based cytotoxicity assay. Also on record: species or system Baby Hamster. Particulars: hamster.
The next data set concerns BHK-21 cells. Description: Cell-based cytotoxicity assay. Also on record: species or system Baby Hamster.
The mark [3] stands for this setting: read-out: IC50 (protease activity), mean ± SD of two replicates, 25 nM DENV2 protease, 25 μM substrate Bz-Nle-Lys-Arg-Arg-AMC, 30 min, inhibitor concentrations 1.56-200 μM.

One may read the EC50 as the concentration giving half of the maximal effect. A word on the IC50: it is the point on the concentration scale where inhibition reaches its midpoint. One may read the CC50 as the concentration that lowers cell viability or growth by half. High values mean lower toxicity to the cells, low ones greater toxicity to the cells.

Read-outs that look alike come from different tables or passages of the source.

Sequence of DENV2 NS2B-NS3pro (P14340 1476-1653): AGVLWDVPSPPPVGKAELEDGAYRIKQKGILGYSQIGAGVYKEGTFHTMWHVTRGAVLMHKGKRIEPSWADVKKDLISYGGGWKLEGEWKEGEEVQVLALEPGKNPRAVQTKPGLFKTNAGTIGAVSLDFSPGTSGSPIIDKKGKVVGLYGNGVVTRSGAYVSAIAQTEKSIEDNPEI
Sequence of DENV2 NS2B-NS3pro (P14340 1398-1437): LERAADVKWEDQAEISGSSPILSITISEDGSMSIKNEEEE

As to `COc1cc(C=CC(=O)CC(=O)C=Cc2ccc(O)c(OC)c2)ccc1O` [CC1, 1,7-bis(4-hydroxy-3-methoxyphenyl)-1,6-heptadiene-3,5-dione, reference compound], the EC50 with DENV2 replicon turned out to be 13.9 ± 2.08 µM; in the data set with DENV2, 14 ± 4.62 µM. Moreover, the IC50 was 16 µM in the data set with actin and 66 ± 13.1 µM at DENV2 NS2B-NS3pro. Further, the “oleic acid-induced lipid droplets (LD), Oil Red O” value in data set [1] was “affected LD levels”. For the same molecule, in data set [2] (BHK-21 cells), half-maximal cytotoxicity (CC50 at 24 h) was put at 49 ± 8.24 µM.

As to `O=C(/C=C/c1ccc(O)cc1)CC(=O)/C=C/c1ccc(O)cc1` [CC2, Bisdemethoxycurcumin], the EC50 turned out to be 26.4 ± 3.67 µM in the data set on DENV2 replicon and 6.49 ± 0.22 µM in the data set with DENV2. The molecule further showed an IC50 on DENV2 NS2B-NS3pro of 36.2 ± 9.67 µM. The same molecule came in with a 50% cytotoxic concentration (CC50) at 24 h in data set [2] of 43.4 ± 5.19 µM.

Take `COc1cc(/C=C2\CC/C(=C\c3ccc(O)c(OC)c3)C2=O)ccc1O` [CC4]: the IC50 on DENV2 NS2B-NS3pro (setting [3]) was 43.9 ± 10.1 µM.

For `COc1cc(C=C2CCCC(=Cc3ccc(O)c(OC)c3)C2=O)ccc1O` [CC5], the IC50 at DENV2 NS2B-NS3pro (setting [3]) came out at 61 ± 8.7 µM. Moreover, the CC50 in the data set on BHK-21 cells was determined as 25.5 ± 2.64 µM.
